# Screening results as filed in PubChem BioAssay.
# NPY-Y2 PAM-ag: NPY-Y2 potentiators or agonists, primary screen, cell-based; 220,000 tested, 0.45% active; cells expressing NPY-Y2, potentiator/agonist read-out; activation, % at 3.6 µM; AID 1359, 2008; Neuropeptide Y receptor type 2 (Homo sapiens), P49146; in the data active means activation above about 27%;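 further: cells stimulated with NPY near EC25 plus isoproterenol at EC100; 0% = vehicle plus submaximal agonist and 100% = vehicle plus saturating agonist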
# Target sequence (P49146 whole entry, looked up): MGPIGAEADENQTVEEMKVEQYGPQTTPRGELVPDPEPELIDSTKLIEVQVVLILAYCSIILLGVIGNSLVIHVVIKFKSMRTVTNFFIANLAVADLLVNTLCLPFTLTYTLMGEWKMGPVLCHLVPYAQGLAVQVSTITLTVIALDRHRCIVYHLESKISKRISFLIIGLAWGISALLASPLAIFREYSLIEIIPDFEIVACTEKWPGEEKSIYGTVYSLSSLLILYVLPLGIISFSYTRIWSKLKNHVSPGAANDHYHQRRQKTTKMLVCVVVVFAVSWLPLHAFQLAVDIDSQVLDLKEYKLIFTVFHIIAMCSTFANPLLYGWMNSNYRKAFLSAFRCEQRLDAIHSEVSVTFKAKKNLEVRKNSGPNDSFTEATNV
# NPY1 pot ag: NPY-Y1 receptor potentiators or agonists, primary screen, cell-based. activation, % at 3.6 µM. NPY-Y1 expressing cells, potentiator/agonist activation. 220,000 tested, 0.37% active; in the data active means activation above about 33%, passing the limit was not always enough;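 further: cells stimulated with NPY at EC10 then isoproterenol at EC100; 0% = low agonist plus stimulus and 100% = saturating agonist plus stimulus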
# NPY Y1 blocker: NPY-Y1 receptor antagonists, primary screen, cell-based; inhibition, % at 3.6 µM; 200,000 tested, 1% active; HEK293-CNG Y1 cells, membrane potential fluorescence; NPY at EC95, then isoproterenol; AID 1040, 2008;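 active means inhibition above the campaign mean inhibition of all tested compounds plus 3 SD, cut at about 20% in these data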;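 further: 0% = DMSO wells given NPY plus isoproterenol and 100% = isoproterenol alone without NPY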
#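 Material: HEK293 Y1/CNG channel cell line; also added: NPY (25 nM), isoproterenol (1 µM), Ro 20-1724 (25 µM); doses: one concentration, 3.6 µM, in 0.4% DMSO; schedule: compound incubation 1 h at room temperature, readout 45 min post-stimulation; technique: membrane potential fluorescence; measure: fluorescence ratio normalized to % inhibition between controls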
# NPY Y2 blocker: NPY-Y2 receptor antagonists, primary screen, cell-based. Neuropeptide Y receptor type 2 (Homo sapiens), P49146. NPY-Y2 expressing cells, antagonist mode. inhibition, % at 2.7 µM. 140,000 tested, 0.99% active; in the data active means inhibition above about 17%;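 further: 0% = vehicle with agonist challenge and 100% = reference antagonist with challenge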
# Numbers without * were called inactive; x = no result shown. Most compounds without a hit are left out; they make up all but 1.8% or so of the library.
SMILES,NPY-Y2 PAM-ag,NPY1 pot ag,NPY Y1 blocker,NPY Y2 blocker
CCOc1ccccc1CN1CCN(Cc2[nH]c3ccccc3c2C)CC1CCO (stereo not given),-13,-26,21*,x
CC12CC(NC(=O)N1c1ccc(C(=O)N3CCN(c4ccccn4)CC3)cc1)c1ccccc1O2 (stereo not given),35*,52*,2,0
CN(C)CCn1c(C(=O)Nc2ccccc2)cc2ccccc21,-36,-67,38*,20*
Cc1ccc(OCC(O)Cn2c(=N)n(CCN3CCCCC3)c3ccccc32)cc1 (stereo not given),-15,-39,62*,46*
Cc1cc(/C=N/NC(=O)Cn2c3ccccc3c(=O)c3ccccc32)c(C)n1-c1ccccc1,50*,50*,-13,3
O=C(NC1CCCC1)C(c1cccs1)N(CC1CCCO1)C(=O)Cc1cccs1 (stereo not given),-14,-14,26*,18*
O=C(c1ccccc1)N1CCN(C(=O)c2ccncc2)CC1,0,-3,-5,2
Fc1ccccc1CSc1nnc(-c2cnccn2)n1Cc1ccco1,21,-2,0,8
COc1cc(/C=C(\C#N)c2nc3ccccc3s2)cc([N+](=O)[O-])c1O,13,17,0,x
CC(NCC(=O)Nc1cc(S(=O)(=O)N2CCCCCC2)ccc1Cl)c1ccccc1 (stereo not given),-18,-10,-3,x
CCOc1ccccc1N=c1oc2cc(O)ccc2cc1C(=O)NCC1CCCO1 (stereo not given),-12,-45,36*,25*
Cc1ccc(OCc2nnc(SCC(=O)c3ccccc3)n2Cc2ccco2)cc1,-7,-26,11,5
COc1ccc(OCC(O)Cn2c(=N)n(CCN3CCCCC3)c3ccccc32)cc1 (stereo not given),-20,-43,34*,19*
CCOC(=O)CSC1=N/C(=C\c2ccc(OC)c(OC)c2)C(=O)N1C,-2,3,2,4
CC1CC(C)CN(C(=O)c2ccc3c(c2NCCO)C(=O)c2ccccc2C3=O)C1 (stereo not given),49*,55*,-18,-9
Fc1ccc(C(c2nnnn2C2CCCC2)N2CCc3ccccc32)cc1 (stereo not given),15,-15,9,15
CCOc1ccc2c(c1)sc(N)[n+]2Cc1cc(C)cc2cccnc12,-13,-69,52*,42*
COc1ccccc1OCC(O)Cn1c(=N)n(Cc2ccccc2)c2ccccc21 (stereo not given),-26,-55,27*,39*
CNc1ccc(C(O)(C(F)(F)F)C(F)(F)F)cc1C(O)(C(F)(F)F)C(F)(F)F,58*,46*,-10,0
CC1(C)c2ssc(=S)c2-c2ccccc2N1C(=O)CSC1=NCCS1,34*,39,-5,-4
CC1CCCCN1S(=O)(=O)c1ccc(C(=O)Nc2nnc(-c3ccccc3Cl)o2)cc1 (stereo not given),99*,95*,-16,-3
CC(C)C(c1nnnn1Cc1ccccc1)N(Cc1ccco1)Cc1cccs1 (stereo not given),6,5,-1,4
COc1ccccc1-c1ccc(SCc2ccc(F)cc2)nn1,-11,-8,10,x
CN1C(=O)C2(C(C#N)=C(N)Oc3n[nH]c(-c4ccc(Cl)cc4)c32)c2ccccc21 (stereo not given),43*,40*,-9,-1
CC(=O)N1CN(C2CCCC2)Cc2c1sc1c2CCCC1,-4,-18,24*,18*
SMILES,NPY-Y2 PAM-ag,NPY1 pot ag,NPY Y1 blocker,NPY Y2 blocker
CCn1c(/C=C/N(C)c2ccccc2)[n+](CC)c2ccc(Cl)cc21,-3,-25,26*,31*
CN(C)c1nccc(N(Cc2ccccc2)Cc2ccccc2)c1C#N,-37,-93,66*,22*
Cn1c(C(=O)NC2CC2)cc(=O)n(C)c1=O,-2,17,-4,x
O=C(CC1C(=O)NCCN1C(=O)Nc1ccc(C(F)(F)F)cc1)Nc1ccc(F)cc1 (stereo not given),41*,69*,x,x
CC(=O)NC1C(=O)N(CCc2ccccc2)c2ccc(Br)cc21 (stereo not given),-7,-19,23*,23*
COc1ccc2c(c1)sc(N)[n+]2Cc1cc(C)cc2cccnc12,-5,-58,49*,48*
CC(C)c1ccc2oc(-c3ccc(NC(=O)c4ncn[nH]4)cc3)nc2c1,-4,16,-3,-1
COc1ccccc1NS(=O)(=O)c1cc(NC(=S)Nc2cc(C)cc(C)c2)ccc1Cl,-2,-19,0,0
CC(C)COc1ccc(C(=O)N2C(=O)c3ccc(N)cc3C2=O)cc1,-14,4,x,x
COc1ccc(OC)c(NC(=O)COC(=O)c2c3c(nc4ccccc24)CCCC3)c1,-13,-31,8,11
CC1CCCN(C(=O)CSc2nnc(-c3ccncc3)n2C)C1 (stereo not given),2,3,-2,x
CC(=O)c1ccc(OCc2ccc(Oc3c(Cl)cccc3[N+](=O)[O-])cc2)cc1,10,-3,-3,3
O=C(NCc1ccc2c(c1)OCO2)c1cc([N+](=O)[O-])ccc1N1CCCCC1,-1,-21,25*,23*
C=COCCn1c(-c2nonc2N)nc2ccccc21,-2,-7,11,10
COc1ccc(C2c3c(-c4cc(Cl)c(C)cc4O)n[nH]c3C(=O)N2Cc2cccnc2)cc1OC (stereo not given),-19,-9,45*,55*
CC(C)OCCCNc1ncnc2c1[nH]c1ccccc12,17,-9,-1,4
Cc1[nH]c2ccccc2c1/C=N/NC(=O)c1cccc(S(=O)(=O)Nc2ccccc2Cl)c1,12,-11,-2,0
CCCCOn1c(C)c(C(=O)OCC)c2c3no[n+]([O-])c3ccc21,-7,-16,5,5
Cc1noc(C)c1COC(=O)[C@@H](NC(=O)c1ccccc1)C(C)C,-9,-8,4,x
O=c1cc(NCCCO)c2ccccc2o1,72*,110*,10,1
CCCCC[C@H](O)/C=C/[C@@H]1[C@@H](C/C=C\CCCC(=O)OC)[C@@H](O)C[C@H]1O,-23,-65,63*,20*
N/C(CC(=O)NC1CCCCC1)=N\OCC(=O)Nc1ccc(Cl)c(Cl)c1,-11,20,x,x
c1ccc2c(c1)OCC(c1nnc3sc(-c4ccc5c(c4)OCO5)nn13)O2 (stereo not given),-12,-19,11,9
CCOC(=O)c1c(NC(=O)CN2CCCCC2)sc2c1CCN(C(=O)OCC)C2,-10,-29,56*,36*
O=C(c1ccccc1)c1ccc(OCCCCN2CCCCC2)cc1,-8,-33,10,2
CC1CCCc2sc3nc(N4CCN(CCO)CC4)n4ncnc4c3c21 (stereo not given),-29,-51,40*,25*
Cc1cc2c(OCC(O)CN3CCCCC3)cccc2[nH]1 (stereo not given),101*,110*,-14,x
Cc1ccc(NC(=O)c2cc([N+](=O)[O-])ccc2NCc2cccnc2)cc1Cl,15,39*,-6,-4
